# Compound activity deposited in PubChem by several laboratories.
# PREPL inh = PREPL enzyme inhibitors, primary screen, biochemical, fluorescence polarization; Prolyl endopeptidase-like (Homo sapiens), Q4J6C6; recombinant PREPL, fluorescence polarization activity-based probe; inhibition, % at 5.96 µM; 320,000 tested, 0.68% active; AID 2751, 2010; in the data active = inhibition above about 43%;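 note: 0% = enzyme with DMSO and 100% = wells lacking enzyme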
# Target sequence (Q4J6C6 whole entry, looked up): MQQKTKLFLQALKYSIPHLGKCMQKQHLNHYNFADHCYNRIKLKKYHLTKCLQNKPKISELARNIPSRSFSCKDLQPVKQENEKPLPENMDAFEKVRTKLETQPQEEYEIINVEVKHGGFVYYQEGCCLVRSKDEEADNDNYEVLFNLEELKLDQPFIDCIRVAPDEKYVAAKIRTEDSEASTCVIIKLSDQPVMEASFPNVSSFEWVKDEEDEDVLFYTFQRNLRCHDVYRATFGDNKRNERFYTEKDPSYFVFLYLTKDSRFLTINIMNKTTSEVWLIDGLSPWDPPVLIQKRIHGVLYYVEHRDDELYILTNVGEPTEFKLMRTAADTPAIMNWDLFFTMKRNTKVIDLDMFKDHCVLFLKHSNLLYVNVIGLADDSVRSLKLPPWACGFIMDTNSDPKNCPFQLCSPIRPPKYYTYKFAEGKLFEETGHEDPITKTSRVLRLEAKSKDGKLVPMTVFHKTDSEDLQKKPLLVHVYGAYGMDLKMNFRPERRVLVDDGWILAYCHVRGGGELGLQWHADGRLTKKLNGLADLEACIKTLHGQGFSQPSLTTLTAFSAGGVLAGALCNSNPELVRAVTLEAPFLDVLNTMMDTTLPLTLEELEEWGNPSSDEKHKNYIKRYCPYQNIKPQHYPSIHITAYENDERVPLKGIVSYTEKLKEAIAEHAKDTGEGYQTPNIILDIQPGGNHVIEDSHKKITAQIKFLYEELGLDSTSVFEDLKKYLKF
# UBC9 SUMO inh = inhibitors of in vitro SUMOylation cascade, primary screen, biochemical, HTRF, uHTS; SUMO-conjugating enzyme UBC9 (Homo sapiens), P63279; HTRF SUMOylation assay, SAE1/SAE2 + UBC9; inhibition, % at 35 µM; 290,000 tested, 0.36% active; AID 2006, 2009; in the data active = inhibition above about 50%, passing the limit was not always enough
# ALR H2O2 inh = inhibitors of human ALR sulfhydryl oxidase, primary screen, biochemical, H2O2 detection, HRP-luminol luminescence, single point; inhibition, % (no concentration beside the values); purified ALR, DTT oxidation; FAD-linked sulfhydryl oxidase ALR (Homo sapiens), P55789; 290,000 tested, 3.8% active; AID 485317, 2010;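 active = mean replicate inhibition above about 79%, with every replicate also reaching it, limit read from the data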
# UBC13 inh = UBC13 polyubiquitin chain formation inhibitors, primary screen, biochemical, TR-FRET, uHTS. inhibition, % at 20 µM. AID 485273, 2010. Ubiquitin-conjugating enzyme E2 N (Homo sapiens), P61088. 330,000 tested, 0.47% active; in the data active = inhibition above about 45%, passing the limit was not always enough
# RBBP9 inh = human RBBP9 inhibitors, primary screen, biochemical, fluorescence polarization, FP-Rh probe, HTS | recombinant RBBP9 | Serine hydrolase RBBP9 (Homo sapiens), O75884 | inhibition, % at 7.94 µM | 220,000 tested, 0.2% active | AID 1515, 2009;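 active = inhibition above the campaign mean of all tested compounds plus 3 SD, cut at about 14% in these data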;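 note: plate controls were DMSO wells with RBBP9 for no effect and wells lacking RBBP9 protein for full effect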
#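 Measured by – fluorescence polarization · Test system – RBBP9 protein · Input – 2.5 µM RBBP9 dispensing solution, before mixing · Measure – percent inhibition from mP, scaled between DMSO and no-protein wells · Benchmarks – DMSO-treated enzyme wells and wells lacking RBBP9 · Times – preincubation 30 min plus labeling 45 min at 25 °C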
# Rin1 Abl inh = inhibitors of Rin1-Abl protein binding, primary screen, biochemical, TR-FRET | 360,000 tested, 0.4% active | inhibition, % at 7.35 µM | Tyrosine-protein kinase ABL1 (Homo sapiens) + Ras and Rab interactor 1 (Homo sapiens), …; in the data active = inhibition above about 5%, passing the limit was not always enough
# Starred values were filed as active, the others as inactive; . = not tested or not shown. Rows were chosen to be rich in hits. Some 4.3% of all compounds tested hit in one or more screens of this group.
SMILES,PREPL inh,UBC9 SUMO inh,ALR H2O2 inh,UBC13 inh,RBBP9 inh,Rin1 Abl inh
COc1ccccc1NC(=O)/C(C#N)=C/c1cccnc1,-1,1,37,4,.,0
COc1cc(/C=c2\s/c(=C\C(=O)C(C)(C)C)[nH]c2=O)cc(OC)c1OC,7,-16,-17,-15,-2,4
COCc1cc(=O)n2[nH]c(-c3ccco3)cc2n1,-4,21,44,11,3,-1
CCCCC(=O)NC(c1ccc(C(C)C)cc1)c1ccc2cccnc2c1O (centres undefined),3,-49,2,-24,.,1
C=CCn1c(CCSCc2ccccc2)n[nH]c1=S,-13,-2,94*,4,-7,-6
Cc1[nH]n(C)c(=O)c1C(=O)c1c(-c2ccccc2Cl)noc1C,-5,-2,85*,5,-4,-1
Cc1ccc(S(=O)(=O)N[C@H](C(=O)OCC(=O)NC(=O)c2cccn2C)C(C)C)cc1,.,.,.,.,.,2
CC(=O)OC1CC(C)(C)N(OC(=O)c2ccc(N)cc2)C(C)(C)C1,8,4,98*,9,-7,3
Cc1cc(C(=O)NP(=O)(N2CCOCC2)N2CCOCC2)c(C)n1-c1ccc(N(C)C)cc1,21,-17,93*,-4,-3,-1
CNC(=O)c1ccc(NC(=O)CC2SC(N3CCCC3)=NC2=O)cc1 (centres undefined),11,.,0,3,.,1
Oc1ccc(C2=NN(c3ccccc3)C(c3ccc(F)cc3)C2)cc1 (centres undefined),18,12,97*,16,.,4
Cc1ccc(-c2n[nH]c(=S)n2/N=C/c2c(C)[nH]n(-c3ccccc3)c2=O)cc1,0,11,98*,-29,5,2
Cc1ccc(NC2CCCN(C(=O)c3ccoc3)C2)cc1C (centres undefined),23,-2,99*,-2,.,-1
CNC(=O)c1c(NC(=O)C2=COCCO2)sc2c1CCCC2,-5,3,81*,-5,.,0
O=C(NCc1cccnc1)Nc1cccc(Cl)c1Cl,2,5,-12,-1,.,3
O=C(O)c1c[nH]c2ccc([N+](=O)[O-])cc2c1=O,.,.,.,.,.,-2
CC(=O)c1sc(Nc2ccccc2)nc1C,.,.,.,.,.,-4
O=C(O)c1cnc(-c2ccccc2)nc1Sc1ccccc1Cl,19,-24,98*,-5,-3,0
Cc1noc(NS(=O)(=O)c2ccc(NC(=O)/C=C/c3ccc(Br)cc3)cc2)c1C,.,6,91*,-6,.,1
CCN(CCO)c1ccc(N=Nc2cc(C)[nH]n2)cc1,5,0,84*,-308,7,-11
CC(C)CCNCC1OCc2ccccc2CO1,23,1,0,2,-1,2
COP(=O)(OC)c1nc(-c2ccc(C)cc2)oc1N1CCCCC1,5,19,25,4,.,-1
CCCN(CCC)Cc1cc(=O)oc2cc(C)cc(C)c12,.,.,.,.,.,2
Cn1c(/C=C/c2cccc([N+](=O)[O-])c2)c([N+](=O)[O-])c(=O)n(C)c1=O,12,6,98*,-4,.,0
COc1ccc2cc(C(=O)C3CCCN(C(=O)c4cncs4)C3)ccc2c1 (centres undefined),24,26,-21,19,.,-9
SMILES,PREPL inh,UBC9 SUMO inh,ALR H2O2 inh,UBC13 inh,RBBP9 inh,Rin1 Abl inh
Cc1c(C)c2cc(Cl)c(O)c(CN3CCCC(C)C3)c2oc1=O (centres undefined),11,45,29,11,-8,-4
Cc1cc(N)ccc1-c1cc2ccccc2oc1=O,2,-16,99*,7,.,-1
Cc1oc2c(O)c(O)ccc2c(=O)c1-c1cnn(-c2ccccc2)c1,31,13,100*,-10,-21,3
O=C(COC(=O)c1cccc(OC(F)F)c1)Nc1ncccn1,-4,.,-16,-10,.,5
Cc1nn(-c2ccccc2)c2sc(-c3n[nH]c(=S)o3)cc12,20,41,98*,-6,3,-3
CS(=O)(=O)N1Cc2ccccc2CC1C(=O)O (centres undefined),10,7,-2,-11,9,1
CCCCNC(=O)c1cc2c(-c3ccc(Cl)cc3)nn(C)c2s1,-15,29,36,5,-5,4
O=C(Cn1nnc(-c2ccc(F)cc2)n1)OCC(=O)c1ccccc1,-4,10,14,1,3,2
COc1cc(/C=C/C(=O)OCC(=O)N2CC(=O)Nc3ccccc32)ccc1O,-3,-4,96*,-4,6,-1
O=C(C1CCC(=O)N1Cc1cccnc1)N1CCN(c2ccc(F)cc2)CC1 (centres undefined),31,0,29,-5,-3,-1
CCOc1cccc(C(=O)Nc2ccccc2C(=O)N2CCN(C)CC2)c1,-6,-4,1,3,.,-1
CCOC(=O)C1CCN(c2c(NCCN(CC)c3ccccc3)c(=O)c2=O)CC1,9,15,98*,6,3,-4
O=CN/C=C/c1cc(O)ccc1O,9,39,98*,-10,39*,1
C=CCNC(=S)NNC(=O)Cn1c(-c2ccccc2)cc(=O)n2ncnc12,-42,3,56,1,-3,2
CCC1CCCCN1S(=O)(=O)c1ccc(C(=O)Nc2nnc(C3=COCCO3)o2)cc1 (centres undefined),0,5,95*,-23,.,1
O=C1Nc2cc(C(=O)NCCN3CCCCCC3)ccc2S/C1=C\c1ccccc1,-13,4,-5,36,.,-2
COc1cc(SC)ccc1C(=O)N1CCN(c2ccc(O)cc2)CC1,2,4,99*,2,-1,4
CCN(CC)CCCNC(=O)CSc1nc(-c2ccc(F)cc2)cc(C(F)(F)F)n1,-5,20,.,-6,-9,0
Cc1c(CC(=O)N2C[C@H]3C[C@@H](C2)c2cccc(=O)n2C3)c(=O)oc2cc3occ(C(C)(C)C)c3cc12,0,28,-2,5,.,-5
Cc1ccc(OCC(=O)NNC(=O)C2CCCO2)c(C)c1 (centres undefined),2,17,-8,2,-5,4
COc1ccc(-c2nc(CCl)cs2)cc1OC,3,3,99*,2,-7,1
CC1=NN(c2ccccc2)C(=O)C1/C=C1\NC(=S)NC1=O (centres undefined),1,1,89*,12,-1,3
CSCc1ccc(C(=O)NCc2ccc(F)cc2)cc1,-2,14,98*,5,-2,2
Cc1[nH]n(C(N)=S)c(=O)c1N=Nc1cc(-c2ccc(Br)cc2)[nH]n1,11,0,99*,-15,-16,2
